Measurements: ChEMBL document CHEMBL4308845, “Allosteric Activation of Striatal-Enriched Protein Tyrosine Phosphatase (STEP, PTPN5) by a Fragment-like Molecule” (J Med Chem, 2019)
The source made the active and inactive calls. No cut-off for these calls is given here.

Tests used:
Homo sapiens [1] = species: Homo sapiens; test: Activation of human STEP46 (197 to 565 residues) expressed in Escherichia coli BL21(DE3) using pFyn peptide substrate after 60 mins by RapidFire MS/MS assay relative to control
In short: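 Unlabeled Fyn peptide with STEP46 (50 nM final) and compound (500 μM final) in 50 mM HEPES, 0.02% Brij35, 1 mM DTT; 1 h at room temperature. Stopped with sodium orthovanadate (12 μM final), internal standard peptide added, dephosphorylation quantified by RapidFire MS/MS using MRM in positive mode.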

Homo sapiens [2] = species: Homo sapiens; test: Activation of human STEP46 (197 to 565 residues) expressed in Escherichia coli BL21(DE3) at 1000 uM preincubated for 10 mins followed by DiFMUP substrate addition and measured at 1 min time interval for 30 mins by fluorescence assay relative to control
In short: (§1)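 STEP46 preincubated 10 min at room temperature with compound; reaction started with DiFMUP. Final: 100 nM STEP46, 1 μM DiFMUP, 50 mM HEPES, 0.02% Brij 35, 1 mM DTT, 5% DMSO. Fluorescence (ex 340/em 460 nm) every 1 min for 30 min at 37 °C; no-enzyme background subtracted. Linear slope expressed relative to enzyme without compound (100%).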

[3] = biological target: T1, Tyrosine-protein phosphatase non-receptor type 5 (Mus musculus) (UniProt P54830); test: Activation of mouse STEP PTP domain (244 to 539 residues) expressed in Escherichia coli BL21(DE3) at 500 uM using biotin-pFyn peptide substrate after 60 mins by AlphaLISA assay
T1 sequence (whole entry): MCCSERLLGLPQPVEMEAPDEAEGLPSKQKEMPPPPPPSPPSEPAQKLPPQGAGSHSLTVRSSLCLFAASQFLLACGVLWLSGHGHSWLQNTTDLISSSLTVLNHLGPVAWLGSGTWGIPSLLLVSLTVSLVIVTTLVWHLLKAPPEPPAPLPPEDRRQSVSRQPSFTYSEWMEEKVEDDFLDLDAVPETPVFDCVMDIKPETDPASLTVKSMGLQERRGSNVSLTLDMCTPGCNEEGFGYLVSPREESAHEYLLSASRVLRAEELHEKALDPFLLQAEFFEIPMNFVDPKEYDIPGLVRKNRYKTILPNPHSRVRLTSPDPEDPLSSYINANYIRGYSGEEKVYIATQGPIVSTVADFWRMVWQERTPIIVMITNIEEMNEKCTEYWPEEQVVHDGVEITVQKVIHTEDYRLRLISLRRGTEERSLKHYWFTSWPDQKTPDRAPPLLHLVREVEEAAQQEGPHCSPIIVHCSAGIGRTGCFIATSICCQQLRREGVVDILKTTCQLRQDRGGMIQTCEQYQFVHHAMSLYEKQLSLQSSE

[4] = biological target: T2, Tyrosine-protein phosphatase non-receptor type 5 (Homo sapiens) (UniProt P54829); test: Binding affinity to human 15N-labeled STEP PTP domain (281 to 563 residues) expressed in Escherichia coli OD2 assessed as induction of chemical perturbation at 500 uM by 1H,15N TROSY NMR spectral analysis
T2 sequence (whole entry): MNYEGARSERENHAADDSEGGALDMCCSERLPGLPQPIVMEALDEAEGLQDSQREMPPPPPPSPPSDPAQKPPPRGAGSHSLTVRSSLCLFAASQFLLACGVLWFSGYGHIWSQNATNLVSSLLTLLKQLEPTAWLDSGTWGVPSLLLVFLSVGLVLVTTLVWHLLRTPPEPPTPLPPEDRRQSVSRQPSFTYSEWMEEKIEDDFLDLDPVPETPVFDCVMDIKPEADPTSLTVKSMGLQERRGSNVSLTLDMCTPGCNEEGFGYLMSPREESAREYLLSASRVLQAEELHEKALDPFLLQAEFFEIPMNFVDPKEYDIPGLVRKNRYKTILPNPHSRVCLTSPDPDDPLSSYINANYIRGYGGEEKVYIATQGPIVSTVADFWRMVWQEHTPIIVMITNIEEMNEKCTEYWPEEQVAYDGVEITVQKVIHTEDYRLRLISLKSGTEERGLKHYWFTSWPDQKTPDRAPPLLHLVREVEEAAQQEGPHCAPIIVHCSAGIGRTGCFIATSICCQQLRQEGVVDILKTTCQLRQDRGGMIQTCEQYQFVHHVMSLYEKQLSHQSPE
In short: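 40 μM 15N-labelled STEP PTP domain in 20 mM Tris-d11, 100 mM NaCl, 1 mM TCEP, pH 7.4, 8% D2O, 1% DMSO-d6, 298 K. TROSY spectra used 192 transients and 64 indirect points. Binders were called by manual comparison with the protein-only reference spectrum.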

[5] = biological target: T2, Tyrosine-protein phosphatase non-receptor type 5 (Homo sapiens); test: Activation of human STEP PTP domain (281 to 563 residues) expressed in Escherichia coli BL21(DE3) at 500 uM using biotin-pFyn peptide substrate after 60 mins by AlphaLISA assay relative to control
In short: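 AlphaLISA on the human STEP PTP domain (E. coli BL21(DE3)), 20 nM enzyme with 3 nM biotin-pFyn peptide, otherwise as for STEP46: 60 min at room temperature, anti non-phospho Src/Tyr416 antibody with orthovanadate stop, donor and acceptor beads, % of enzyme and no-enzyme controls.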

Homo sapiens [6] = species: Homo sapiens; test: Activation of human STEP46 (197 to 565 residues) expressed in Escherichia coli BL21(DE3) at 300 uM preincubated for 10 mins followed by DiFMUP substrate addition and measured at 1 min time interval for 30 mins by fluorescence assay relative to control; in short: as §1
Homo sapiens [7] = species: Homo sapiens; test: Binding affinity to human STEP46 (197 to 565 residues) expressed in Escherichia coli BL21(DE3) assessed as increase in melting temperature at 500 uM by SYPRO Orange dye based DSF
In short: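 STEP46 at 5 μM with 25× SYPRO Orange and 500 μM ligand (1% DMSO) in 20 mM HEPES pH 7.5, 50 mM NaCl, 1 mM TCEP, in duplicate. Heated 25 to 95 °C at 1 °C/min with reads every 0.5 °C. Tm taken from the minimum of the first-derivative curve; ΔTm relative to DMSO.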

N=C(N)Nc1cc(C2CCNCC2)cc(C(F)(F)F)c1
Activity (Homo sapiens [1]): 28%
Activity (Homo sapiens [2]): 48%
Activity [3]: Active
Activity [4]: Active
Activity [5]: 61%
Activity (Homo sapiens [6]): 27%
ΔTm (Homo sapiens [7]): 1.4 °C
